Fewer inactive variants are shown than the library holds.
B1: tRNA (parent)
chain: GUUCCGUUGGCGUAAUGGUAACGCGUCUCCCUCCUAAGGAGAAGACUGCGGGUUCGAGUCCCGUACGGAACG

Variants of: B1
Assay: yeast fitness relative to wild type (ratio to wild type); higher = fitter; tRNA-Arg(CCU), competitive growth, 37 C, YPD
Summary of the method: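 For this measurement, the tRNA-Arg(CCU) gene was varied by chemical synthesis at a 3% per-site mutation rate across 69 sites, and each variant was placed at the native genomic locus in Saccharomyces cerevisiae. The pooled strains went through a 24-hour competition in YPD at 37°C in six parallel replicates, with amplicons from start and end populations read by 100-nucleotide paired-end sequencing. Darwinian fitness relative to wild type followed from the change in each genotype's frequency. Genotypes needed ≥ 100 starting reads, and estimates < 0.5 were set to 0.5.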
For GUUCCGUUCGCGUAAUGGUAACGCGUCUCCCUCCUAAGGAGAAGACUGCGGGUCCGAGUCCCGUACGGAACG [G9C U54C], the yeast fitness was 0.704.
With GUUCCGUUCGCGUAAUGGUAACGCGUCUCCCUCCUAAGGAGAAGACUGCGGGUGCGAGUCCCGUACGGACCG [G9C U54G A70C] the yeast fitness was 0.545.
In the case of GUUCCGUUUGCGUAAUGGUAACGCGUCUCCCUCCUAAGGAGAAGACUGCGGGUUCGAGUCCCGUACGGAACG [G9U], the yeast fitness is reported as 0.955.
In the case of GUUCCGUUUGCGUCAUGGUAACGUGUCUCCCUCCCAAGGAGAAGAGUGCGGAUUCGAGUCACGUACGGAACG [G9U A14C C24U U35C C46G G52A C61A], the yeast fitness is reported as ≤ 0.5.
With GUUCCGUUUGCGUGAUGAUAACGCGUCUCCCUCCUAAGGAGAAGAAUGGGGGUUCGAGUCCCGUACGGAACG [G9U A14G G18A C46A C49G] the yeast fitness was ≤ 0.5.
In the case of GUUCCGUUUGCGUAAUGGUCACGCGUCUUCCUCCUAAGGAGAAGACUGCCGGUUCGAGGCCUGUACGAAACG [G9U A20C C29U G50C U59G C62U G68A], the yeast fitness is reported as ≤ 0.5.
With GUUCCGUUUGCGUAAUGGUACCGCGUCUCCCUCCUAAGGAGUACACUGCGGGCUCGAGUCCCGUACGGAACG [G9U A21C A42U G44C U53C] the yeast fitness was ≤ 0.5.
In the case of GUUCCGUUUGCGUAAUGGUAACGCGUCUCCCUCCUAAGGAGAGGACUGCGGGUUCGAGUCCCGUACGGAACG [G9U A43G], the yeast fitness is reported as 0.817.
GUUCCGUUUGCGUAAUGGUAACGCGUCUCCCUCCUAAGGAGAAGACUGCGGGUUCGAGUCCCGUUCGGAACG [G9U A65U] gave a yeast fitness of 0.639.
With GUUCCGUUUGCGUAAUGGUAACGCGUCUCCCUCCUAAGGAGAAGACUGCGGGUUCGAGUCCCGUACGGCACG [G9U A69C] the yeast fitness was 0.909.
In the case of GUUCCGUUUGAGUGAUGGUAACGUGUCUCCCUCCUAAGGACAAGACUGCGGGUUGGAGUCCCGUACGGAACG [G9U C11A A14G C24U G41C C55G], the yeast fitness is reported as ≤ 0.5.
For GUUCCGUUUGCGUAAUGGUAAGGCGUCUCCCUCCUAAGGAGAAGACUGCGGGUUCGAGUCCCGUACGGAUCG [G9U C22G A70U], the yeast fitness was 0.623.
In the case of GUUCCGUUUGCGUAAUGGUAACGGGUCUCCCUCCUAAGGAGAAGCCUGCGGGUUCGAGUCCCGUACGGAACG [G9U C24G A45C], the yeast fitness is reported as ≤ 0.5.
With GUUCCGUUUGCGUAAUGGUAACGGGUCUCCCUCCUAAGGAGAAGACUGCGGGUUUGAGUCCCGUAUGGAACG [G9U C24G C55U C66U] the yeast fitness was ≤ 0.5.
In the case of GUUCCGUUUGCGUAAUGGUAACGUGUCUCCCUCCAAAGGGGAAGACUGCGGGUUCGAGUACCGUACCGAACG [G9U C24U U35A A40G C60A G67C], the yeast fitness is reported as ≤ 0.5.
With GUUCCGUUUGCGUAAUGGUAACGCGUCUGCCUCCUAAGGAGAAGACUGCGGGUUCGAGUCCCGUUCGGAACG [G9U C29G A65U] the yeast fitness was ≤ 0.5.
GUUCCGUUUGCGUAAUGGUAACGCGUCUCCCUUCUAAGGAGAUGACUGCGGGUUCGAGGCCCGUACGGAACG [G9U C33U A43U U59G] gave a yeast fitness of 0.676.
With GUUCCGUUUGCGUAAUGGUAACGCGUCUCCCUCUUAAGGAAAAGACUGCGGGUUCGAGUCCCGUACGGAACG [G9U C34U G41A] the yeast fitness was ≤ 0.5.
In the case of GUUCCGUUUGCGUAAUGGUAACGCGUCUCCCUCCUAAGCAGAAGACUGCGGGUUCGAGUCCCGUACGGACCG [G9U G39C A70C], the yeast fitness is reported as ≤ 0.5.
For GUUCCGUUUGCGUAAUGGUAACGCGUCUCCCUCCUAAGGAGAAGACUGCGGGUUCGAGUCCCAUACGGAACG [G9U G63A], the yeast fitness was 0.71.
In the case of GUUCCGUUUGCGUAAUGGUAACGCGUCUCCCUCCUAAGGAGAAGACUGCGGGUUCGAGUCCCAUUCGGAACG [G9U G63A A65U], the yeast fitness is reported as ≤ 0.5.
For GUUCCGUUUGCGUAAUGGUAACGCGUCUCCCUCCUAAGGAGAAGACUGCGGGUUCGAGUCCCGUACGCAACG [G9U G68C], the yeast fitness was 0.77.
With GUUCCGUUUGCGCAAUGGUAACGCGUCUCCCUCCUAAGGAGAAGACUGCGGGUUCGCGUCCCGUAAGGAACG [G9U U13C A57C C66A] the yeast fitness was ≤ 0.5.
In the case of GUUCCGUUUGCGUAAGGGUAACGCGUCUCCCUCCUAAGGAGAAGACUGCGGGUUCGAGUCCCGUACGGAACG [G9U U16G], the yeast fitness is reported as 0.612.
In the case of GUUCCGUUGACGUCAUGGUAACGCGUCUCCCUCCUAAGGAGAAGACUGCGGGUUCGAGUCCCGUACGGAACG [G10A A14C], the yeast fitness is reported as 0.539.
In the case of GUUCCGUUGACGUCAUGGUAAUGCGUCUCCCUCCUAAGGAGAAGACUGCGGGUUCGAGUCCCGUACGGAACG [G10A A14C C22U], the yeast fitness is reported as ≤ 0.5.
In the case of GUUCCGUUGACGUCAUGGUAACGCGUGUCCCUCCUAAGGAGAAGAGUGCGGGUUCGAGUCCCGUGCGGAACG [G10A A14C C27G C46G A65G], the yeast fitness is reported as ≤ 0.5.
In the case of GUUCCGUUGACGUCAUGGUAACGCGUCUCCCUCUUAAGGAGGAGACUGCGGGUUCGAGUCCCGUUCGAAACG [G10A A14C C34U A42G A65U G68A], the yeast fitness is reported as ≤ 0.5.
With GUUCCGUUGACGUCAUGGUAACGCGUCUCCCACCUAAGGAGAAGACUGCGGGUUCGAGUCCCGUACGGAACG [G10A A14C U32A] the yeast fitness was ≤ 0.5.
Variant GUUCCGUUGACGUGAUGGUAACGCGUCUCCCUCCUAAGGAGAAGACUGCGGGUUCGAGUCCCGUACGGAACG [G10A A14G] has a yeast fitness of 0.671.
Work on GUUCCGUUGACGUGAUGGUAACGCGUCUCCCUCCUAAGGAGAAGACUGCGGGUUCGAGUCCCGUACGGACCG [G10A A14G A70C] yielded a yeast fitness of 0.535.
With GUUCCGUUGACGUGAUGGUAACGCGUUUCCCUCCUAAGGCGAAGACACCGGGUUCGAGUCCCGUACGGAACG [G10A A14G C27U A40C U47A G48C] the yeast fitness was ≤ 0.5.
For GUUCCGUUGACGUGAUGGUAACGCGUCUGCCUCCUAAGGAGAAGACUGCGGGUUCGAGUCCCGUACGGAACG [G10A A14G C29G], the yeast fitness was ≤ 0.5.
For GUUCCGUUGACGUGAUGGUAACGCGUCUCCCUUCUAAGGAGAAGACUGCGGGUUCGAGUCCCGUACGGAACG [G10A A14G C33U], the yeast fitness was ≤ 0.5.
For GUUCCGUUGACGUGAUGGUAACGCGUCUCCCUCCUAAGGAGAAGAAUGCGGGUUCGGGUCCCGUACGGAACG [G10A A14G C46A A57G], the yeast fitness was ≤ 0.5.
In the case of GUUCCGUUGACGUUAUGGUGACGCGGCUCCGUCGUAAGGAGUCGACUGCCGGUUCGAGUCCCAUACGGAACG [G10A A14U A20G U26G C31G C34G A42U A43C G50C G63A], the yeast fitness is reported as ≤ 0.5.
In the case of GUUCCGUUGACGUUAUGGUAACGCGUCUCUCUCCUACGGAGAAGACUGCGGGAUCGAGUCCCGUACGGAACG [G10A A14U C30U A37C U53A], the yeast fitness is reported as ≤ 0.5.

From the RNAGym collection of RNA variant scans (doi:10.1126/science.aae0568)
